Hits are enriched below; roughly 4.1% of the tested compounds scored in any of these assays.
DTT redox prof – compounds producing H2O2 with reducing agent – biochemical, NIH compound library profiling, artefact control for MLSCN library redox annotation, primary screen; DTT-dependent redox cycling H2O2, phenol red/HRP absorbance; 100% = 100 µM peroxide control, 0% = buffer; activation, % at 10 µM; actives 0.03% (n = 200,000);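 active = activation of at least 50% relative to the plate's high and low controls in the primary single-dose screen; inactive = activation below 50%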;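 also: compound incubated with DTT at 0.8 mM final as the reducing agent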
Autophagy HCS – alters autophagy in cells | MEF GFP-LC3 puncta imaging; test concentration mostly 10 µM | calls only at 10 µM (by protocol) | actives 0.98% (n = 190,000);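 active = percentage of spot-positive cells more than 3 SD above its plate mean, without a fluorescence outlier flag or 80% toxicity; inconclusive = no clear call, values can overlap the other calls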;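 also: spot-positive cell cutoff set from DMSO-treated cells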
Dynein transport – dynein cargo transport inhibition; AID 1381; actives 0.47% (n = 220,000); 3617.4 mouse cells, GR-EGFP nuclear translocation imaging; test concentration mostly 20 µM; stimulated with dexamethasone, 1 µM; stronger effect = lower value; z-score, hits read low;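 active = plate z-score of nuclear minus cytoplasmic receptor signal below a set negative limit, without overly bright fluorescence or cell loss, cut at about -3.5 in these data, passing the limit was not always enough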;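 also: z-score of nuclear minus cytoplasmic ring GR-EGFP intensity difference per well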
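medium = tetracycline-free induction medium containing charcoal-stripped FBS | probe or stimulus = dexamethasone, 1.0 µM final | timing = 48 h induction, then 1 h compound, then 30 min agonist, 37 °C | detection = automated 10x imaging of fixed Hoechst-stained cells | read-out basis = nuclear versus cytoplasmic GR-EGFP signal, averaged per well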
ROMK mod – modulates human ROMK potassium channel activity; B-score at 10 µM; Tet-inducible ROMK, thallium flux fluorescence; actives lie on both sides; P48048; actives 2% (n = 130,000);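 active = signal ratio slope over the read window, or its plate-corrected B-score, at least 3 SD from the plate mean, either direction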;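 also: B-score of the F/F0 ratio slope over 7 to 12 s after thallium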
Target sequence (P48048 whole entry, looked up): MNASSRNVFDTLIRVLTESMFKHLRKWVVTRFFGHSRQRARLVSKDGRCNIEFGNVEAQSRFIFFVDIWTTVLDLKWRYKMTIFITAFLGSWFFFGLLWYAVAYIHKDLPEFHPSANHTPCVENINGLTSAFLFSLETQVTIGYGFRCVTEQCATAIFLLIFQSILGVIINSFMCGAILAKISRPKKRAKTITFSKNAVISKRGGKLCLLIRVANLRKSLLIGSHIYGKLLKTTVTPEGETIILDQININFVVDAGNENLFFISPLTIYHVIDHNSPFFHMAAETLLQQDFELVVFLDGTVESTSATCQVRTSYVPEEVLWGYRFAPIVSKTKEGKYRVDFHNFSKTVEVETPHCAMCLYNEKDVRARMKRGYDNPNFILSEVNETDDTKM
KCC2 mod – KCC2 (human) Cl- transport modulation; KCC2 cells, thallium flux FluoZin-2 fluorescence; B-score of Tl+ flux slope (higher = more flux/activation; lower = inhibition) at 10 µM; actives 2.2% (n = 190,000);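 active = thallium flux slope and its plate-corrected score both differing from the plate sample mean at a set confidence after two filtering rounds, in either direction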;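 also: slope of fluorescence scaled to starting intensity during 10 to 20 s after thallium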
KCC2 sec1 – KCC2 (human) modulation, secondary assay. shares compounds with KCC2 mod. actives 15% (n = 3,700). normalised thallium flux (F/F0 slope) at 10 µM. HEK293-KCC2, thallium flux, FluoZin2 fluorescence; stronger effect = higher value;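 active = thallium flux slope above the same plate's solvent-only control mean plus 3 SD; inconclusive = the two replicate wells disagree; inactive = no significant difference from solvent-only control wells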
KCC2 bumet counter – bumetanide-insensitive thallium flux in KCC2 cells with ouabain, counter-screen; shares compounds with KCC2 mod; HEK293-KCC2 + bumetanide/ouabain, thallium flux FluoZin2; stronger effect = higher value; normalized thallium flux at 10 µM; actives 49% (n = 3,700);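 active = thallium entry rate above the same plate's blocked-transporter control wells by more than 3 SD; inconclusive = the two repeat wells disagree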;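 also: raw slope of fluorescence over initial fluorescence between 10 and 20 s after thallium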
KCC2 sec2 – KCC2 (human) modulation, second secondary assay; shares compounds with KCC2 mod; normalized thallium flux at 10 µM; HEK293-KCC2, thallium flux FluoZin2 fluorescence; actives lie on both sides; F/F0 rise rate, 10–20 s post-thallium; actives 23% (n = 3,700);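 active = thallium flux slope more than 3 SD above or below the plate's solvent-only control mean, mostly below; inconclusive = the two repeat wells disagreed; inactive = no significant shift from solvent-only controls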;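 also: raw slope with 0.1% DMSO as baseline and bumetanide as block control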
HEK counter1 – acts in parental HEK cells, KCC2 counter-screen. shares compounds with KCC2 mod. HEK293 parental cells, thallium flux FluoZin2, ouabain; baseline-ratio fluorescence slope, 10–20 s after thallium. thallium flux rate (normalised fluorescence) at 10 µM. actives 46% (n = 3,700). AID 1716;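 active = thallium flux rate significantly above the same plate's solvent-only control wells, beyond their mean plus 3 SD; inconclusive = the two replicate wells gave conflicting results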
KCC2 retest ouab – KCC2 (human) modulation, ouabain retest; shares compounds with KCC2 mod; HEK293-KCC2, thallium flux FluoZin2 fluorescence; bidirectional: low = inhibitor, high = activator; raw Tl+ flux slope (below DMSO = inhibition, above = activation) at 10 µM; actives 48% (n = 3,700); AID 1717;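 active = thallium flux slope beyond 3 SD from same-plate DMSO control mean in most replicates, usually higher, sometimes lower; inconclusive = repeat tests gave conflicting results; inactive = no significant difference from controls in most replicates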;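 also: slope of initial-normalized fluorescence between seconds 10 and 20 after thallium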
HEK counter2 – counter-screen for KCC2 modulators: effect in parental HEK293 cells | shares compounds with KCC2 mod | thallium flux FluoZin-2 fluorescence slope | thallium flux slope at 10 µM | actives 33% (n = 3,700) | AID 1718;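 active = thallium flux slope above the same plate's solvent-control mean plus 3 SD in both duplicate wells; inconclusive = duplicate wells that disagreed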;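 also: run without ouabain in cells lacking the KCC2 cotransporter; slope of fluorescence scaled to its starting value between 10 and 20 s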
Active calls of the source: *; i = inactive; ? = inconclusive; / = no result given.

SMILES	DTT redox prof	Autophagy HCS	Dynein transport	ROMK mod	KCC2 mod	KCC2 sec1	KCC2 bumet counter	KCC2 sec2	HEK counter1	KCC2 retest ouab	HEK counter2
Cc1c(C(=O)NCCSCc2c(F)cccc2Cl)cnn1-c1ccc(F)cc1	/	/	1.07	/	-2.46	/	/	/	/	/	/
CCOC(=O)c1cnc(-n2nc(C)cc2C)nc1NNc1ncc(-c2ccccc2)cn1	/	/	0.135	/	8.53*	0.00672	0.0243*	0.0324	0.0173*	0.0269*	0.0207*
CCCc1c(-c2ccc(O)cc2)nn(-c2ccc(O)cc2)c1-c1ccc(O)cc1	/	/	1.48	/	-2.48*	0.0072	0.00463	0.0331	?	0.0192	0.01
Cc1cc(C(=O)NCCc2ccccc2)c2cc(F)ccc2n1	-1.9	i	-0.437	0.0119	-0.0712	/	/	/	/	/	/
CCCn1c(NC(=O)c2ccc(C)cc2)nc2ccccc21	-2.1	i	-0.786	0.339	/	/	/	/	/	/	/
Cc1cc(-c2nnc(CSc3nnc(NC(=O)c4ccc(C(C)(C)C)cc4)s3)o2)ccc1[N+](=O)[O-]	/	/	-0.164	-0.546	-0.829	/	/	/	/	/	/
COc1ccc2cc(C(=O)C3CCCN(C(=O)/C=C/c4ccccn4)C3)ccc2c1 (stereo unspecified)	-0.8	i	-0.707	-0.768	-1.25	/	/	/	/	/	/
CC(C)c1nc2ccc(Br)cn2c1NC1CCCC1	-1.2	i	-1.47	-1.08	0.0508	/	/	/	/	/	/
CCCCN(C)CCC(=O)Nc1ccc2c(c1)CCC2	-0.2	i	-0.639	-0.107	6.09*	0.00669	?	0.031	0.00798	0.0185	0.0113
O=C(Cn1[nH]c(=O)c2ccccc2c1=O)NNC(=O)c1ccccc1	0.0	i	-1.05	0.741	-0.0617	/	/	/	/	/	/
CC(=O)Nc1ccc(S(=O)(=O)N(C)CC(=O)OCC(=O)Nc2cccnc2Cl)cc1	0.1	i	-0.613	1.14	0.926	/	/	/	/	/	/
Clc1ccc(OCc2cn3ccccc3n2)c2ncccc12	-0.3	i	-0.975	0.112	-3.74*	0.00621	0.0063	0.0301	0.00662	0.0173	0.00955
COc1ccc(C(=O)NC(=S)Nc2ccccc2N2CCCCC2)cc1[N+](=O)[O-]	0.3	i	-0.353	0.152	1.91	/	/	/	/	/	/
Cc1ccc(NCC(=O)N/N=C\c2ccc[nH]2)cc1	/	/	-0.537	/	0.954	/	/	/	/	/	/
C/C(=N\NC(=S)NCc1ccccc1)c1cccc(Br)c1	-0.3	i	-0.658	0.321	4.83*	0.0164	0.0165*	0.029	0.00835	0.0176	0.0112
Cc1ccc(NC(=O)CSc2ccc(-c3ccco3)nn2)cc1	-0.9	i	-0.0312	/	-3.3*	0.0178	0.00524	0.022*	0.00764	0.0134	0.0102
Brc1ccccc1-c1nnc(COc2cccc3cccnc23)o1	0.9	i	-0.163	0.919	-2.95*	0.0069	0.00622	0.0311	0.00634	0.0379*	0.00957
